Source: ChEMBL document CHEMBL1121816, “Adrenoceptor blocking agents. Compounds related to metoprolol” (1981)

What was measured:
[1] = biological target: Beta-1 adrenergic receptor (Homo sapiens) (UniProt P08588); assay: Intrinsic activity of compound against beta-1-adrenergic receptor given as percent of maximal heart rate by iv injection of supramaximal doses of isoprenaline (IPR); assay type: functional, organism-based; details: Felis catus
[2] = species: Felis catus; assay: Antagonistic effect of compound on peripheral vascular resistance was measured as KB in cats; assay type: functional
Outline: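 Reserpinized (5 mg/kg, 18 h prior), pentobarbital-anesthetized, vagotomized, ventilated cats. One hind leg perfused with the animal's own blood via the femoral artery at a constant flow above 10 mL/min; resistance read as perfusion pressure. Compound infused iv for 10 min in five stepwise concentrations, each followed by ia isoprenaline at about 80%-maximal dose. KB assumes competitive antagonism.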

[3] = biological target: Beta-1 adrenergic receptor (Homo sapiens) (UniProt P08588); assay: Agonistic effect of compound against beta-1-adrenergic receptor given as geometric mean (KA) of effect on heart rate; assay type: functional; details: Felis catus
Outline: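 Cats of either sex (2.6–3.2 kg), starved 24 h, given reserpine 5 mg/kg 18 h before; pentobarbital 30 mg/kg ip, then 0.1 mg/min/kg infusion; ventilated, bilaterally vagotomized. Heart rate triggered from carotid pressure. Compound infused iv for 10 min at 1.0 mL/min in five rising concentrations. KA taken as the dose giving a semimaximal heart-rate increase.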

Beta-1 adrenergic receptor (Homo sapiens), sequence (P08588 whole entry, looked up, the tested form may be a part): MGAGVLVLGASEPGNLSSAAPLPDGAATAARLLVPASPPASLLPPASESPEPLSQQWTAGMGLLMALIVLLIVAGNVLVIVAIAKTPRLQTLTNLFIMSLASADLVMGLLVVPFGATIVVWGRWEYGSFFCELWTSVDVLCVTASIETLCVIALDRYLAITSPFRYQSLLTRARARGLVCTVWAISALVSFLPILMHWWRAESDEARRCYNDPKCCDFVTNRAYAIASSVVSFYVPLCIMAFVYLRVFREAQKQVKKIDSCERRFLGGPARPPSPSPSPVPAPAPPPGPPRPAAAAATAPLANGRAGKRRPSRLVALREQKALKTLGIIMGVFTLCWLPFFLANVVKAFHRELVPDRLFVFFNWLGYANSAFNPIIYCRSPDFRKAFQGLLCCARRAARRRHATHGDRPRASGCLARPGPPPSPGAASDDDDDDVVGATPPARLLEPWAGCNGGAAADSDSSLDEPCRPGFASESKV

Structure (SMILES) | Intrinsic activity [1] [%] | KB [2] [µM/kg] | KA [3] [µM/kg]
COc1ccc(CCC(O)CNC(C)C)cc1.Cl (stereo unspecified) | 4.5 | 30.8 | –
Cc1ccc(OCCC(O)CNC(C)C)cc1.Cl (stereo unspecified) | – | 1.82 | –
COCc1ccc(CC(O)CNC(C)C)cc1.Cl (stereo unspecified) | – | 6.1 | –
COc1ccc(OCC(O)CNC(C)C)cc1.Cl (stereo unspecified) | 81.2 | 3.42 | 0.119
COCCc1ccc(C(O)CNC(C)C)cc1.Cl (stereo unspecified) | 22.5 | 23.6 | 0.536
COCCc1ccc(OCC(O)CNC(C)C)cc1.Cl (stereo unspecified) | – | 0.87 | –
